Results: ChEMBL document CHEMBL1157655, “Design and synthesis of novel series of pyrrole based chemotypes and their evaluation as selective aldose reductase inhibitors. A case of bioisosterism between a carboxylic acid moiety and that of a tetrazole” (Bioorg Med Chem, 2010)

Tests used:
[1] = biological target: T1, Aldo-keto reductase family 1 member A1 (Rattus norvegicus) (UniProt P51635); assay: Inhibition of rat kidney aldehyde reductase at 0.1 mM after 20 mins by spectrometric analysis
T1 sequence (whole entry): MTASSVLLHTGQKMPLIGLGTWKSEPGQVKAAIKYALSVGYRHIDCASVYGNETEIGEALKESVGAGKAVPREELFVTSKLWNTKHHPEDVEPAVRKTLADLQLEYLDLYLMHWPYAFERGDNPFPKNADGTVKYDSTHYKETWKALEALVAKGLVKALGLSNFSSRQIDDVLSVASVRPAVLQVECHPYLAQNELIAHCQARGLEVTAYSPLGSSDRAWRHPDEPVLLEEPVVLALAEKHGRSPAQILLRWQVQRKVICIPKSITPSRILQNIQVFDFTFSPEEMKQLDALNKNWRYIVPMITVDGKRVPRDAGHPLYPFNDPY

[2] = biological target: Aldo-keto reductase family 1 member B1 (Rattus norvegicus, UniProt P07943); assay: Inhibition of aldose reductase in Fischer-344 rat lens homogenate by spectrometric analysis
[3] = Antioxidant activity against AAPH-induced lipid peroxidation in unilamellar DOPC liposomes after 80 mins by thiocyanate reagent method; type: functional
How it was run: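 DOPC unilamellar liposomes (final 0.8 mM, phosphate buffer 20 mM pH 7.4) incubated with test compound (10–300 µM range stated) and AAPH (final 10 mM) at 50 °C for 80 min. Aliquots extracted with ice-cold CHCl3/MeOH (2:1) containing BHT. Lipid hydroperoxide determined by thiocyanate method, absorbance at 500 nm, quantified against cumene hydroperoxide calibration curve. Triplicate.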

[4] = system: Radical scavenging activity; assay: Antioxidant activity assessed as DPPH radical scavenging activity at 0.2 mM; type: functional
How it was run: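 Compounds in absolute ethanol added to an equal volume of ethanolic DPPH to give final 0.2–0.0125 mM compound and 0.2 mM DPPH. Continual absorbance decrease at 517 nm followed. Trolox reference. Triplicate.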

[5] = biological target: Aldo-keto reductase family 1 member B1 (Rattus norvegicus) (UniProt P07943); assay: Inhibition of aldose reductase in Fischer-344 rat lens homogenate at 0.1 mM by spectrometric analysis

| Structure (SMILES) | inhibition [1] [%] | IC50 [2] [µM] | IC50 [3] [µM] | Activity [4] [%] | inhibition [5] [%] |
| --- | --- | --- | --- | --- | --- |
| O=C(c1ccccc1)c1cccn1-c1nn[nH]n1 | 18 | 20 | > 300 | 10 |  |
| O=C(O)CCCn1ccc(C(=O)c2ccccc2)c1 | 22 | 6.04 |  |  |  |
| O=C(O)Cn1ccc(C(=O)c2ccccc2)c1 | 34 |  | > 300 | 10 |  |
| O=C(O)CCn1ccc(C(=O)c2ccccc2)c1 | 20 | 9.7 |  |  |  |
| Cc1c(C)c2c(c(C)c1O)CCC(C)(C(=O)O)O2 (stereo not drawn) [TROLOX] |  |  | 93.5 | 98 |  |
| O=C(c1ccccc1)c1ccn(-c2nn[nH]n2)c1 | 18 | 18 | > 300 | 10 |  |
| O=C(c1ccccc1)c1ccn(CCc2nn[nH]n2)c1 | 41 |  |  |  | 6 |
| O=C(c1ccccc1)c1ccn(CCCc2nn[nH]n2)c1 | 35 |  |  |  | 41 |
| O=C(c1ccccc1)c1ccn(Cc2nn[nH]n2)c1 | 23 |  |  |  | 40 |
